One may read the IC50 as the midpoint of a concentration-inhibition curve.

For data set [1], the target named is TEAD3-YBD recombinant protein (Homo sapiens, UniProt Q99594). Put plainly: gel-based ABPP in vitro palmitoylation assay, TEAD3. Format: biochemical. The settings on record: for inhibition of TEAD3 palmitoylation: click-based ABPP assay. Summed up: (§1)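 Protein incubated with varying test compound concentrations, 37 °C, 2 h; flufenamic acid as positive control. Then 2.5 μmol/L palmitoyl-CoA on ice, click reaction at RT. Quenched in SDS buffer with 30 mmol/L EDTA, 95 °C, 5 min. Read by Western blot with densitometry; biological triplicates, mean ± SD.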
Sequence of TEAD3-YBD recombinant protein (Q99594 219-435): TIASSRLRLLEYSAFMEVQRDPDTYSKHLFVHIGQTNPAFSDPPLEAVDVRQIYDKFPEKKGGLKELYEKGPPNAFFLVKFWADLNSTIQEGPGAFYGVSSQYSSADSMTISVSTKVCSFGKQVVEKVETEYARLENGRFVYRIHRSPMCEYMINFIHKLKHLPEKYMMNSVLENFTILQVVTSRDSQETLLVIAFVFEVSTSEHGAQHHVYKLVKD

For data set [2], the target named is T1, TEAD‒YAP interaction (Homo sapiens, UniProt Q99594). The settings on record: FP assay; cited from earlier work.
T1 sequence (Q99594 219-435): as above
T1 sequence (P46937 61-100 partner limits assumed): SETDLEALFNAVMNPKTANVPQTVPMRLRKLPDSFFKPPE
The target of data set [3] is TEAD2 (Homo sapiens, UniProt Q15562). In words: gel-based ABPP in vitro palmitoylation assay, TEAD2. Format: biochemical. The note with it: gel-based ABPP selectivity profiling. Summed up:
as §1

The target of data set [4] is TEAD4 (Homo sapiens, UniProt Q15561). In words: gel-based ABPP in vitro palmitoylation assay, TEAD4. In kind it is biochemical. The settings on record: gel-based ABPP selectivity profiling. Summed up: as §1
Sequence of TEAD4 (Q15561 217-434): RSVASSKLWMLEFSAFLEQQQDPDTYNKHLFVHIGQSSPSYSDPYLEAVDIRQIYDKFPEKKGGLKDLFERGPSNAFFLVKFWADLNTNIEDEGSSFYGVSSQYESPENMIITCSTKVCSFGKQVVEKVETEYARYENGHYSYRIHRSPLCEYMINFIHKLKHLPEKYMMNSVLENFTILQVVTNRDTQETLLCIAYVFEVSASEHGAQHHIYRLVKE
Data set [5] concerns the target TEAD3-YBD C371A mutant (Homo sapiens, UniProt Q99594, C368A). In words: protein thermal shift assay. Format: binding. The note with it: DSF. Put shortly: (§2)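 Differential scanning fluorimetry. 5 μmol/L purified wild-type or mutant protein with 5× SYPRO Orange, in 20 mmol/L HEPES pH 8.5, 100 mmol/L NaCl, 2.5% DMSO, with or without test compound. Ramped 25–95 °C on a real-time PCR instrument, ROX filter. Tm calculated from raw fluorescence data.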

For data set [6], the target named is TEAD1-YBD C359A mutant (Homo sapiens, UniProt P28347, C359A). Put plainly: protein thermal shift assay. The note with it: DSF. Format: binding.
Sequence of TEAD1-YBD C359A mutant (P28347 209-426 C359A): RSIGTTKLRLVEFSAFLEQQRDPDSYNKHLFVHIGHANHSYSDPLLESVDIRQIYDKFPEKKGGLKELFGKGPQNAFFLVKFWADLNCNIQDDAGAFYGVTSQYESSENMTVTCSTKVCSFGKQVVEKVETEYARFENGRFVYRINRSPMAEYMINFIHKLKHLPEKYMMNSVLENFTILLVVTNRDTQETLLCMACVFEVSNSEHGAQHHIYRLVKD
Data set [7] addresses T1, TEAD‒YAP interaction. Put plainly: fluorescence polarization assay with FITC-labeled YAP peptide. The note with it: FP assay, FITC-YAP(61-100), TEAD3 protein. Format: binding. Summed up: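 Then 30 nmol/L FITC-YAP(61–100) added for 30 min at room temperature. Polarisation read at ex 480/em 520 nm. Unlabelled synthetic YAP peptide as positive control; triplicates.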
On the technique in general: Polarisation of emitted light reports the rotation of a fluorescent probe.

In data set [8] the target is T2, TEAD1 (Homo sapiens, UniProt P28347). Put plainly: cellular thermal shift assay. The settings on record: HEK293T cells, 50 μmol/L, 6 h. Format: cell-based. Summed up: (§3)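 HEK293T transfected with N-terminal 3×FLAG-tagged TEAD1–4, then given 50 μmol/L test compound or DMSO, 37 °C, 6 h. Cells trypsinised, PBS-washed, resuspended in PBS with protease inhibitor. Aliquots heated 3 min at set temperatures, then 3 min at room temperature. Three freeze–thaw cycles (liquid nitrogen/RT water), spin 20,000×g, 30 min, 4 °C. Soluble fraction immunoblotted for FLAG, with GAPDH.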
Target sequence in this assay (P28347 whole entry): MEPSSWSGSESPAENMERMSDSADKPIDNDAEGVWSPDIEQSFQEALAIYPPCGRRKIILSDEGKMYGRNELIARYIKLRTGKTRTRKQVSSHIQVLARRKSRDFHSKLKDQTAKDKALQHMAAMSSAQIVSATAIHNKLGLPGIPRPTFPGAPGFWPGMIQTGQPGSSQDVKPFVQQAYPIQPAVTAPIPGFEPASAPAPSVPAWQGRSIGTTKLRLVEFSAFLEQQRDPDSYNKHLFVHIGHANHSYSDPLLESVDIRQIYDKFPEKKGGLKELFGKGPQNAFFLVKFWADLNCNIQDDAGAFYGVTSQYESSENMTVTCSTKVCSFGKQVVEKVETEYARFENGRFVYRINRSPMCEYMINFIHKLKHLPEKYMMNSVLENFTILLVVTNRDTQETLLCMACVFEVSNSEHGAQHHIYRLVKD

The target in data set [9] is T3, TEAD3 (Homo sapiens, UniProt Q99594). Put plainly: cellular thermal shift assay. The note with it: HEK293T cells, 50 μmol/L, 6 h. Format: cell-based. Summed up:
as §3
Target sequence in this assay (Q99594 whole entry): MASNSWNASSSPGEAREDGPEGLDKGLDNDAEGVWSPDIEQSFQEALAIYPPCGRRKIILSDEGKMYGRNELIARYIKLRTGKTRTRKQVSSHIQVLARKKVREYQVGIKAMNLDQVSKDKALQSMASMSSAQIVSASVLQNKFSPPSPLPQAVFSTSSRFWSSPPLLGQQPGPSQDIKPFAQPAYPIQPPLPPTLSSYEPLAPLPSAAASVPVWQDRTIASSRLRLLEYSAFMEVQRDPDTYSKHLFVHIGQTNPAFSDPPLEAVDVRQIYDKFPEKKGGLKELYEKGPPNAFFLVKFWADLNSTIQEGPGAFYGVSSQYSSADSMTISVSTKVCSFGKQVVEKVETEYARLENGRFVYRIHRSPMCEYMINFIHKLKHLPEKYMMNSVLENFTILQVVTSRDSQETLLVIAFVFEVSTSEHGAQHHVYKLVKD

Data set [10] deals with juvenile zebrafish. In words: proportional growth of juvenile zebrafish. The settings on record: 2-month-old juveniles, 0.25 μmol/L in water, 14 days. Format: in vivo. Put shortly: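 AB wild-type zebrafish, 2 months old, both sexes equally, 10 per dish in 30 mL sterilised facility water. Water held 0.25 μmol/L test compound (final) or matching DMSO dilution for 14 days, aerated, refreshed daily; fed twice daily. Fish imaged by stereomicroscope from day 0. Fin length taken from fin base to line joining lobe tips; body length from jaw tip to caudal fin base.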

In data set [11] the target is T2, TEAD1. Put plainly: intact protein mass spectrometry, TEAD1. Format: binding. The note with it: excessive compound, 24 h at 4 °C. Put shortly: (§4)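 Intact-mass LC/MS. Protein diluted to 1 mg/mL in water with 0.1% formic acid; 2 μg injected. Separated on a PLRP-S column with a 15-min water/acetonitrile (0.1% formic acid) gradient at 0.300 mL/min. Analysed on an Orbitrap Fusion with HESI source (capillary 350 °C, 3.5 kV).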
Target sequence in this assay (P28347 209-426): as the sequence (P28347 209-426 C359A) above, with A151C counted along it

Data set [12] addresses T3, TEAD3. In words: intact protein mass spectrometry, TEAD3. The note with it: excessive compound, 24 h at 4 °C. Format: binding. Put shortly:
as §4
Target sequence in this assay (Q99594 219-435): as the sequence (Q99594 219-435) above

The target in data set [13] is TEAD1-YBD (Homo sapiens, UniProt P28347). Put plainly: gel-based ABPP in vitro palmitoylation assay, TEAD1. In kind it is biochemical. The note with it: gel-based ABPP selectivity profiling. Summed up: as §1
Sequence of TEAD1-YBD (P28347 209-426): as the sequence (P28347 209-426 C359A) above, with A151C counted along it
For data set [14], the target named is TEAD3 Y223 mutated to phenylalanine (Homo sapiens, UniProt Q99594, Y230F). In words: gel-based ABPP assay, TEAD3 Y223F mutant. In kind it is biochemical. Put shortly:
as §1

Data set [15] has as its target wild-type TEAD3-YBD (Homo sapiens, UniProt Q99594). In words: protein thermal shift assay. In kind it is binding. The settings on record: DSF. Summed up:
as §2

For data set [16], the target named is widetype TEAD1 (Homo sapiens, UniProt P28347). In words: protein thermal shift assay. The note with it: DSF. Format: binding. Put shortly: as §2
Sequence of widetype TEAD1 (P28347 209-426): as the sequence (P28347 209-426 C359A) above, with A151C counted along it
Data set [17] concerns the target TEAD1 C359S (Homo sapiens, UniProt P28347, C359S). In words: protein thermal shift assay. Format: binding. The settings on record: DSF. Put shortly:
as §2

Data set [18] deals with GAL4-TEAD3 (Homo sapiens, UniProt Q99594). Put plainly: GAL4-Luc reporter assay, GAL4-TEAD3. Format: cell-based. Summed up:
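HEK293T cells (DMEM, 10% FBS, 1% penicillin/streptomycin) co-transfected with a GAL4-Luc reporter (secreted luciferase, 9×GAL4 binding elements), a GAL4-DBD-fused TEAD1, TEAD2, TEAD3 or TEAD4 expression vector, and a YAP-expressing plasmid. Test compound at the specified concentration, 37 °C, 12 h; luciferase signal read on a plate reader. Mean of three technical replicates.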
(In general: Reporter assays use an easily measured gene product as a stand-in for the process of interest.)

In data set [19] the test system is 8xGTIIC-Luc TEADs reporter. Put plainly: TEAD luciferase reporter assay. In kind it is cell-based. The settings on record: HEK293T cells, compared with DC-TEADin1072-N1. Put shortly: (§5)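 HEK293T seeded at 2 × 10^5/well. Transfected with 200 ng 8xGTIIC-Luc TEAD reporter or TOPFlash β-catenin reporter, plus 20 ng pGL4.75 Renilla as internal control. Cells then exposed to various concentrations of test compound or DMSO. Firefly and Renilla signals measured by dual-luciferase assay.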

The subject of data set [20] is TOP Flash beta-catenin reporter system. In words: TOPFlash beta-catenin reporter assay. Format: cell-based. The note with it: HEK293T cells. Summed up: as §5

Structures are written as SMILES. Entries after “also recorded” stand apart in the source; their conditions may differ. Where two headings read alike, the source gives them in different places.

Sequence of TEAD3-YBD C371A mutant (Q99594 219-435 C368A): as the sequence (Q99594 219-435) above, with C150A counted along it
Sequence of TEAD2 (Q15562 217-447): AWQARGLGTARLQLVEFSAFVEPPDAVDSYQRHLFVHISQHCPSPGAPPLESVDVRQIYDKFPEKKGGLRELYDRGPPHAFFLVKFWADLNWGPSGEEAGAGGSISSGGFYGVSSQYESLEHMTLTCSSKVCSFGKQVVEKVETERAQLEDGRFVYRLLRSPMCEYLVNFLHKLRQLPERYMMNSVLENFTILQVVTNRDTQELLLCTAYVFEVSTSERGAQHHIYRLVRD
Sequence of wild-type TEAD3-YBD (Q99594 219-435): as the sequence (Q99594 219-435) above
Sequence of TEAD1 C359S (P28347 209-426 C359S): as the sequence (P28347 209-426 C359A) above, with A151S counted along it
Sequence of TEAD3 Y223 mutated to phenylalanine (Q99594 219-435 Y230F): as the sequence (Q99594 219-435) above, with Y12F counted along it
Sequence of GAL4-TEAD3 (Q99594 2-435): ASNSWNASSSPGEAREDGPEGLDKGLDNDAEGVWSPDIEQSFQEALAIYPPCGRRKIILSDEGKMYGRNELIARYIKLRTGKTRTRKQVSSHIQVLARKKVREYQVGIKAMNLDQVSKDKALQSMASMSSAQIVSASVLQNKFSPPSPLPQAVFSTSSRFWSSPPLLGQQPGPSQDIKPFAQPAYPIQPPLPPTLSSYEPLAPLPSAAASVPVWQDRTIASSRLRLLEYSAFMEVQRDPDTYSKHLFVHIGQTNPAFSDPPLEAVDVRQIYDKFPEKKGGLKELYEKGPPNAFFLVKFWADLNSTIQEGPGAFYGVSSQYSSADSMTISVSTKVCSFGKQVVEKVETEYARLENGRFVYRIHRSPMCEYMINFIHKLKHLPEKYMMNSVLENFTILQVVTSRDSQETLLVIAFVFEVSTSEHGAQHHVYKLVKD
Sequence of GAL4-TEAD3 (P46937 whole entry partner, the tested form may be a part): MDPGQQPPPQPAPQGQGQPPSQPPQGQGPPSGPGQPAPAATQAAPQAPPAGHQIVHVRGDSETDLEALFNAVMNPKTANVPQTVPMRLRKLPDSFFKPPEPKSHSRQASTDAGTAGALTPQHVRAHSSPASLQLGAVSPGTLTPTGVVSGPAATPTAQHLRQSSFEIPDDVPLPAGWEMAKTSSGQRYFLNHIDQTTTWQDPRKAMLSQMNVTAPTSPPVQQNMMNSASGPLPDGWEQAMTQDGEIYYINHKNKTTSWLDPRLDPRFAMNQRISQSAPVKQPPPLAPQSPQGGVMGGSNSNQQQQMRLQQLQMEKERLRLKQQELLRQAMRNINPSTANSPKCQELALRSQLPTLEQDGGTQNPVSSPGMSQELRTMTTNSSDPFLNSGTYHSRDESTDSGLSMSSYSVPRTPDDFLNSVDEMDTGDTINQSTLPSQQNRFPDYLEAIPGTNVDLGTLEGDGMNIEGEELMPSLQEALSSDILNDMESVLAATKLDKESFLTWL

For the compound `C=CC(=O)N1CCN(CCCOCc2ccccc2)CC1` [DC-TEAD3in02, 1-(4-(3-(Benzyloxy)propyl)piperazin-1-yl)prop-2-en-1-one], in data set [1], the “inhibition of TEAD3 palmitoylation” value was “potent inhibition”.

Consider `O=C(O)c1ccccc1Nc1cccc(C(F)(F)F)c1` [flufenamic acid], for which the “effect on TEAD‒YAP interaction” value in data set [2] is recorded as “minimal effect”.

In the case of `C=CC(=O)N1CCC(CCOc2ccccc2)CC1` [DC-TEADin1072, 1-(4-(2-Phenoxyethyl)piperidin-1-yl)prop-2-en-1-one], in data set [1], the IC50 is 580 ± 120 nM. Besides, the “inhibition of TEAD2 palmitoylation” value in [3] is “sparing”. Moreover, in data set [4], the “inhibition of TEAD4 palmitoylation” value is on record as “sparing”. For the same compound, in [5], the “effect on thermal stability of TEAD3 C371A mutant” value is “significantly abolished the compound effect”. Besides, the “effect on thermal stability of TEAD1-YBD C359A mutant” value in [6] is given as “significantly abolished the compound effect”. For the same compound, in data set [7], the “effect on TEAD‒YAP interaction” value is given as “minimal effect”. For the same compound, the “thermal stability of TEAD1 in intact cells” value in data set [8] is on record as “increase the thermal stability”. Further, in data set [9], the “thermal stability / soluble fraction of TEAD3 in intact cells” value is recorded as “increase the thermal stability”. Moreover, the “ectopic or tumorous growth” value in data set [10] is “No obvious ectopic or tumorous growth”. For the same compound, in data set [10] (vs DMSO), the body growth rate result was “decreased significantly; also recorded: reduction”, the body length entry is “nearly significantly different”, the “growth rate of the caudal fin” value is recorded as “reduced; also recorded: reduction” and the “tail (caudal fin) length” value is given as “no differences”. For the same compound, the “difference in mass of TEAD1 protein after incubation” value in data set [11] was “+259.5 Da”. Moreover, the “difference in mass of TEAD3 protein after incubation” value in [12] is reported as “+259.5 Da”.

With `C=CC(=O)N1CCC(O)(CCCOCc2ccccc2)CC1` [DC-TEAD3in01, 1-(4-(3-(Benzyloxy)propyl)-4-hydroxypiperidin-1-yl)prop-2-en-1-one], the “inhibition of TEAD3 palmitoylation” value in data set [1] is recorded as “potent inhibition”.

On to `CCC(=O)N1CCC(CCOc2ccccc2)CC1` [DC-TEADin1072-N1, 1-(4-(2-Phenoxyethyl)piperidin-1-yl)propan-1-one], for which the “inhibition of TEAD3 palmitoylation” value in data set [1] is given as “minimal inhibition”.

Consider `C=CC(=O)N1CCCN(CCCOCc2ccccc2)C1` [DC-TEAD3in03, 1-(3-(3-(Benzyloxy)propyl)tetrahydropyrimidin-1(2H)-yl)prop-2-en-1-one], for which, in data set [1] (TEAD3 versus other TEAD isoforms, ABPP assays), the “selectivity over other TEAD isoforms” value is recorded as 100 fold. Moreover, the “inhibition of TEAD3 palmitoylation” value in [1] is “potent inhibition”. Besides, the “inhibition of TEAD1 palmitoylation” value in [13] is “selectively inhibited”. Moreover, in data set [3], the “inhibition of TEAD2 palmitoylation” value is “sparing”. The “inhibition of TEAD4 palmitoylation” value in [4] is on record as “sparing”. The same compound showed a concentration for half-maximal inhibition (IC50) in data set [14] of around 18500 nM. In data set [15], the “effect on thermal stability of TEAD3 protein” value is reported as “significantly improved”. Also, the “effect on thermal stability of wild-type TEAD1” value in [16] is reported as “minimal effect”. For the same compound, the “effect on thermal stability of TEAD3 C371A mutant” value in [5] is on record as “minimal effect”. Besides, the “effect on thermal stability of TEAD1 C359S mutant” value in [17] is reported as “minimal effect”. Further, in data set [18], the concentration for half-maximal inhibition (IC50) is 1150 nM. Also, the TEAD reporter activity entry in data set [19] was “significant reduction”. In addition, the “effect on TOP Flash beta-catenin reporter” value in data set [20] is “minimal effect”. In addition, in data set [9], the “thermal stability / soluble fraction of TEAD3 in intact cells” value is recorded as “increased the soluble fraction; also recorded: significantly increases the content of TEAD3 soluble contents”. Moreover, the “ectopic or tumorous growth” value in data set [10] is “no ectopic or tumorous growth”. In data set [10] (vs DMSO), the body growth rate entry is reported as “did not observe a significant difference”, the body length result was “did not observe a significant difference” and the “growth rate of the caudal fin” value is listed as “reduced the growth rate; also recorded: selective reduction”.

The values above are taken from article PMC8546857 (Acta Pharmaceutica Sinica. B, 2021).
